High-throughput results from PubChem.
M4 ag: human M4 muscarinic receptor agonists, primary screen, CHO-K1 cells, Fluo-8 calcium fluorescence; CHO-K1 hM4/Gqi5; vehicle 0%, full acetylcholine response 100%; Muscarinic acetylcholine receptor M4 (Homo sapiens), P08173; AID 624127, 2012; 360,000 tested, 0.14% active; activation, % at 3 µM;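 active means activation above the run mean over all test wells plus 3 SD, cut at about 32% in these data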;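 further: peak over basal fluorescence ratio per well then scaled between controls; 0% = DMSO wells and 100% = acetylcholine at EC100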
M5 ag: human M5 muscarinic receptor agonists, primary screen, CHO-K1 cells, Fluo-8 calcium fluorescence; Muscarinic acetylcholine receptor M5 (Homo sapiens), P08912; CHO-K1 hM5 cells; 0% DMSO wells, 100% maximal acetylcholine response; activation, % at 3 µM; 360,000 tested, 0.19% active; AID 624037, 2012;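 active means activation above the run's mean over test compounds plus 3 SD, cut at about 23% in these data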;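 further: signal is peak over basal fluorescence ratio across the kinetic read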
Target sequence (P08912 whole entry, looked up): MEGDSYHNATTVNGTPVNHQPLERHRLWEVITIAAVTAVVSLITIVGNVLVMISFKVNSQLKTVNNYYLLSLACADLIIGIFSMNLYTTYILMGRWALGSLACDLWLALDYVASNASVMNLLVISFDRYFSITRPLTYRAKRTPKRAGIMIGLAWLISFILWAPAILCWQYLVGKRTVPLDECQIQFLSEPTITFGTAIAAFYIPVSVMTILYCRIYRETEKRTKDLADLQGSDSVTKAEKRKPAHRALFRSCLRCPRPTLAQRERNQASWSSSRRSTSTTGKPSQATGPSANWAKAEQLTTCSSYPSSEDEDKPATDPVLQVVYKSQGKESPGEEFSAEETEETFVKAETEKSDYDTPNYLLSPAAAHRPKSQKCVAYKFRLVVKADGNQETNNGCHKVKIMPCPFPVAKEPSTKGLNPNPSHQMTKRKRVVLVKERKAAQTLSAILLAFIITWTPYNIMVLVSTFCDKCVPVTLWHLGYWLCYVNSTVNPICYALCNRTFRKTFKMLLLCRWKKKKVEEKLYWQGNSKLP
M4 antag: human M4 muscarinic receptor antagonists, primary screen, CHO cells, Fluo-8 calcium fluorescence; inhibition, % at 3 µM; CHO-hM4 cells, ACh EC80; 360,000 tested, 0.73% active; Muscarinic acetylcholine receptor M4 (Homo sapiens), P08173;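 active means inhibition above its plate's cutoff, the mean inhibition of sample wells plus 3 SD, cut at about 27% in these data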;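 further: 0% = acetylcholine EC80 with DMSO and 100% = DMSO without agonist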
M4 PAM: human M4 muscarinic receptor positive allosteric modulators, primary screen, CHO-K1 cells, Fluo-8 calcium fluorescence | activation, % at 3 µM | Muscarinic acetylcholine receptor M4 (Homo sapiens), P08173 | 360,000 tested, 0.4% active | CHO-K1 hM4/Gqi5, ACh EC20; 0% = ACh EC20, 100% = maximal ACh;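 active means activation above its plate's cutoff, the mean activation of sample wells plus 3 SD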
CHRM5 antagonist: human M5 muscarinic receptor antagonists, primary screen, CHO cells, Fluo-8 calcium fluorescence. Muscarinic acetylcholine receptor M5 (Homo sapiens), P08912. inhibition, % at 3 µM. CHO-hM5 cells, ACh EC80. 360,000 tested, 0.59% active;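 active means inhibition above a per-plate cutoff, the mean of that plate's test compounds plus 3 SD, cut at about 27% in these data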;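 further: 0% = acetylcholine EC80 with DMSO and 100% = DMSO without agonist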
CHRM5 PAM: human M5 muscarinic receptor positive allosteric modulators, primary screen, CHO-K1 cells, Fluo-8 calcium fluorescence. Muscarinic acetylcholine receptor M5 (Homo sapiens), P08912. CHO-K1 hM5, ACh EC20 PAM; 0% = ACh EC20, 100% = ACh EC100. activation, % at 3 µM. 360,000 tested, 0.3% active. AID 624038, 2012;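 active means activation above the run cutoff, the mean activation of all test compounds plus 3 SD, cut at about 18% in these data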
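Test system: CHO-K1 hM5 cells / Doses: single-point, 3 µM nominal / Times: Post-acetylcholine fluorescence recording 140 s / Technique: Fluo-8 calcium fluorescence / Measure: Max/basal fluorescence ratio as % of EC20–EC100 ACh window / Benchmarks: low control EC20 acetylcholine (0%), high control EC100 acetylcholine (100%) / Replicates: one well per compound, no replicates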
* hit, by the source's call. Hits are enriched below; roughly 1.9% of the tested compounds scored in any of these assays.

SMILES	M4 ag	M5 ag	M4 antag	M4 PAM	CHRM5 antagonist	CHRM5 PAM
CCCCC(=O)Nc1ccc2c(c1)nc1n2CCOC1	0	-1	-9	2	-5	-1
CCC(Sc1nc(N)cc(=O)[nH]1)C(=O)Nc1cc(C)on1 (stereo unspecified)	2	-2	-14	26*	1	13
COc1ccc(NC(=O)COc2ccccc2C(=O)NCC(c2ccccc2)N(C)C)cc1Cl (stereo unspecified)	12	-6	15	-6	57*	-19
Cc1ccsc1/C=N/NC(=O)c1nnn(-c2nonc2N)c1-c1ccc2c(c1)OCO2	4	7	3	9	-6	6
Cc1nccn1CCc1n[nH]c(=S)n1Cc1ccccc1	0	-11	22	-10	33*	-15
Cc1ccc(C(C)C)cc1OCC(=O)NNC(=O)Nc1ccccc1	4	-6	61*	-16	0	-4
O=C1C=C(OCCF)CC(c2ccc(Br)cc2)O1 (stereo unspecified)	2	-1	-4	13	6	-4
Cc1ccc(OCCN2C(=O)C(=O)c3cc(C)ccc32)cc1	0	23	-9	-8	-3	5
CCc1ccc(OCC(=O)NNC(=O)c2cnccn2)c(Br)c1	1	-5	-19	20*	-5	3
CC1CN(C(=O)N(C)C)CCN1C(=O)N(C)C (stereo unspecified)	0	-2	31*	13	7	-4
CN1CCN(C2=CC3=CC(=C(C#N)C#N)CCC3CC2)CC1 (stereo unspecified)	538*	492*	71*	-31	72*	-37
S=C(Nc1ccc(Cl)cc1Cl)N1CCOCC1	1	2	6	21*	-5	3
Cc1csc(=O)n1CC(=O)OCc1nnc(-c2ccc([N+](=O)[O-])cc2)o1	2	3	-12	23*	9	3
Cn1c(Br)nc2c1c(=O)n(CC(O)COc1ccccc1)c(=O)n2C (stereo unspecified)	34*	0	1	-4	3	-8
CN1CCN(C2Cc3cc(F)ccc3Sc3ccc(Cl)cc32)CC1 (stereo unspecified)	16	-15	84*	-75	80*	-35
Cc1ccc(-c2nn(-c3ccccc3)cc2CN(Cc2ccccc2)C(=O)c2ccco2)o1	10	2	52*	-27	10	-13
CCOC(=O)CP(=O)(c1ccccc1)c1ccccc1	0	3	4	4	0	-3
CCOC(=O)C1CCCN(c2nc3c(C)cccn3c(=O)c2/C=C(\C#N)C(=O)NCc2ccco2)C1 (stereo unspecified)	6	31*	1	-24	13	-27
CN(/N=C/c1ccc(-c2ccc([N+](=O)[O-])cc2)o1)c1ccccc1	16	34*	10	-10	25	-4
CCC(Cc1ccccc1)NS(=O)(=O)c1ccc2c(c1)NC(=O)C(C)S2 (stereo unspecified)	8	2	-11	-1	-5	-2
CCCCOc1ccc(C2/C(=C(/O)c3ccc4c(c3)CC(C)O4)C(=O)C(=O)N2CCCN2CCOCC2)cc1OC (stereo unspecified)	2	-4	6	-3	8	-12
COc1cc(/C=C2/SC(=S)N(CCC(=O)Nc3cccnc3)C2=O)cc(OC)c1OC	8	2	-12	-1	5	-6
C=CCC1(CC=C)CCCN1C(=O)c1cc(COc2ccc(F)c(F)c2)on1	6	-6	19	-9	8	-8
O=C(Nc1ccc(Cl)c(Cl)c1)Nc1ccccc1NS(=O)(=O)c1cccs1	13	4	6	-9	30*	-19
